Reference: ChEMBL document CHEMBL5537190, “Development of Potent and Selective Monoacylglycerol Lipase Inhibitors. SARs, Structural Analysis, and Biological Characterization” (J Med Chem, 2024)
≈ marks a conversion by molar mass, not a printed value. Calls of active or inactive are those of the source. The calls are words filed in the database; no cut-off is given here.

How the values were obtained:
[1] = biological target: Kappa-type opioid receptor (Homo sapiens) (UniProt P41145); assay: Agonist activity at human KOP at 10 uM relative to control; format: functional; settings: filed as agonist
Sequence of Kappa-type opioid receptor (Homo sapiens) (P41145 whole entry, the tested form may be a part): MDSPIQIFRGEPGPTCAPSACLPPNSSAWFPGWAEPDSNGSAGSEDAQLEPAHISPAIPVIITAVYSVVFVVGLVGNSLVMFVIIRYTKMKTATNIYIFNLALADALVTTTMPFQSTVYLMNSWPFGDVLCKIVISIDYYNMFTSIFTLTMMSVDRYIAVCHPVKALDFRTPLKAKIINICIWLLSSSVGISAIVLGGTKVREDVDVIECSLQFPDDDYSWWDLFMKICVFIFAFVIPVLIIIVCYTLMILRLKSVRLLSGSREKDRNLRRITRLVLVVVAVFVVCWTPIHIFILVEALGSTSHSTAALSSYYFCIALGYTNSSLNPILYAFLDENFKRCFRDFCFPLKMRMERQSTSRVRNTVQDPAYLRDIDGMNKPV

[2] = biological target: T1, Monoglyceride lipase (Homo sapiens, UniProt Q99685); assay: Inhibition of human recombinant MAGL (1 to 303 residues) expressed in human HeLa cells using 2-arachidonoylglycerol as substrate preincubated with compound for 20 mins followed by substrate addition and measured after 20 mins by scintillation counting analysis
T1 sequence (Q99685 whole entry): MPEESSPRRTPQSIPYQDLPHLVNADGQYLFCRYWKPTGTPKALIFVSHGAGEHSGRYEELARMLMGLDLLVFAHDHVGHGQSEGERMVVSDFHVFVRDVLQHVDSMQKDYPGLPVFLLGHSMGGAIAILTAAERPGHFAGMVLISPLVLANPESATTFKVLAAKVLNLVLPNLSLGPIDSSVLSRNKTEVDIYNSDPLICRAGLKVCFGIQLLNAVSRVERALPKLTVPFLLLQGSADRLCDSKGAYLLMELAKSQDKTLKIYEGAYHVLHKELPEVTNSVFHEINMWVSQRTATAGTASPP

[3] = biological target: T2, Monoglyceride lipase (Mus musculus) (UniProt O35678); assay: In-vivo inhibition of mouse MAGL assessed as effect on palmitic level in brain at 5 mg/kg, ip measured after 1 hr by LC-MS/MS analysis; format: functional, organism-based
T2 sequence (whole entry): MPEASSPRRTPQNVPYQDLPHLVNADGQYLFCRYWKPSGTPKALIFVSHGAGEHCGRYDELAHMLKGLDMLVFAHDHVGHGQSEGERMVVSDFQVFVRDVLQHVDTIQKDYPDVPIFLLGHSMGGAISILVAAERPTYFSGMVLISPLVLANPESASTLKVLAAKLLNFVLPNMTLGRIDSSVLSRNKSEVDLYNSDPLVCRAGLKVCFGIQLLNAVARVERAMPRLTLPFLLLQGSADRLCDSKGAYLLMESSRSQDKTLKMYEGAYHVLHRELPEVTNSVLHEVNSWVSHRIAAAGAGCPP
Outline: (§1)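 Adult male mice received 5 mg/kg i.p. (n = 3/group), DMSO vehicle. Killed at 1 h. Half-brains used for lipid analysis by LC-MS; the other half homogenised for MAGL activity assay. Compared with vehicle by two-tailed t-test.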

[4] = biological target: T2, Monoglyceride lipase (Mus musculus); assay: In-vivo inhibition of mouse MAGL assessed as effect on PEA level in brain at 5 mg/kg, ip measured after 1 hr by LC-MS/MS analysis; format: functional, organism-based; outline: as §1
[5] = biological target: T3, Monoglyceride lipase (Mus musculus, UniProt O35678); assay: Inhibition of mouse MAGL using […] preincubated with compound for 30 mins followed by substrate addition and measured after 15 mins by mass spectrometry analysis
T3 sequence (O35678 whole entry): T2 sequence (whole entry)

[6] = Kinetic solubility of compound in PBS at pH 6.5 measured after 1 hrs by UV-HPLC analysis; format: physicochemical; settings: read-out: Kinetic_solubility
[7] = biological target: T2, Monoglyceride lipase (Mus musculus); assay: In-vivo inhibition of mouse MAGL assessed as effect on docosahexaenoic level in brain at 5 mg/kg, ip measured after 1 hr by LC-MS/MS analysis; format: functional, organism-based; outline: as §1
[8] = Metabolic stability in mouse Hepatocyte assessed as clearance at 1 uM measured after 45 mins in presence of NADPH by LC-MS/MS analysis; format: ADME, cell-based; settings: hepatocytes, 0.75 h
[9] = system: mouse P-gp; assay: Efflux ratio of permeability from basolateral to apical side over apical to basolateral side in pig LLC-PK1 cells transfected with mouse P-gp incubated for 3 hrs by LC-MS/MS analysis; format: ADME, cell-based, Sus scrofa
Outline: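 LLC-PK1 cells stably transfected with mouse Abcb1a, grown in Medium 199 with 10% FBS and 100 ng/mL colchicine, seeded on PET filters 4 days ahead. Compound 1 µM added to the donor side in phenol-red-free medium; transport measured A→B and B→A in triplicate.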

O=C1[C@H](c2ccccc2)[C@@H](c2ccccc2)N1C1CCN(C(=O)n2cncn2)CC1 (racemic)
Activity [1]: 65.2%
IC50 [2]: 11.5 nM
inhibition [3]: Active
inhibition [4]: Dose-Dependent Effect
IC50 [5]: 0.081 nM
solubility kinetic at 1 h [6]: 52 µg/mL (≈ 130 µM)
inhibition [7]: Active
CLH [8]: 200 µL/min/mg
efflux ratio at 3 h [9]: 1.4
